Assay results taken from PubChem BioAssay AID2520 (Sanford-Burnham Center for Chemical Genomics, 2010).
Among all 330,000 compounds or so, about 350 (0.11%) were called active. Shown is part of a subset that was picked to be rich in actives. Unmarked numbers belong to inactive results.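 The calls were made as follows: active = activation more than six SD over the plate average, tested at 20 µM; inactive = the rest.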

Biological target: Apelin receptor (Homo sapiens) (UniProt P35414)
Assay: agonists of human apelin receptor APJ, primary screen, CHO-K1 cells, PathHunter beta-arrestin, luminescence (AID 2520)
Conditions: at 20 µM, hits give high values, 0% DMSO wells, 100% apelin
Procedure, shortened: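 system = engineered CHO-K1 APJ arrestin reporter cells | input = 1000 cells per well | timing = overnight seeding, 90 min compound at 25 °C, 1 h detection | measured by = enzyme-fragment complementation luminescence | read-out = beta-arrestin recruitment to APJ as agonist activity, luminescent signal | control set = negative DMSO alone, positive Apelin-13 at 10 nM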

Sequence of Apelin receptor (Homo sapiens) (P35414 whole entry, looked up): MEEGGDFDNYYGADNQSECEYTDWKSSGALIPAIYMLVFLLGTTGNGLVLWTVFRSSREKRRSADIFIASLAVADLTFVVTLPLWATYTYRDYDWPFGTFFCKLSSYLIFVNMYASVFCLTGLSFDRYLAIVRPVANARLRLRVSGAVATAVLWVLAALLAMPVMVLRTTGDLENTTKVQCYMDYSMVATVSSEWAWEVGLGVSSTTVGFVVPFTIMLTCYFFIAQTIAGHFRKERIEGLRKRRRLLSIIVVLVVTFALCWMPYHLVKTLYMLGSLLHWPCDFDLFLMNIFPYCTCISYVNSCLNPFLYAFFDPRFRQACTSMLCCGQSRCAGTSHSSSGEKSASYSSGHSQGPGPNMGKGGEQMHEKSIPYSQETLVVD

**Q.** With `O=S(=O)(/C=C/c1ccccc1)N1CCNCC1` as the molecule, how does the activation read?
**A.** -1.77%

**Q.** Which activation does the source give for `Cc1cc(NS(=O)(=O)c2ccc(NC(=O)c3cccnc3)cc2)nc(C)n1` here?
**A.** 1.41%

**Q.** `CCN1CCN(C(C(=O)NC2CCCC2)c2cc3c(cc2[N+](=O)[O-])OCO3)CC1` (stereo not given) was tested. Which activation did it give?
**A.** 9.21%

**Q.** How did the activation turn out when `COc1cc(C(=O)Nc2cc(C(F)(F)F)ccc2N2CCOCC2)ccc1O` was run?
**A.** -3.45%

**Q.** Which activation does the source give for `CC(=O)c1ccccc1OCc1ccc(C(=O)c2ccccc2)cc1` here?
**A.** -3.74%

**Q.** Which activation does the source give for `COc1cccc(N(CC(=O)NC2CCCC2)C(=O)Cn2nnc(-c3ccc(C)o3)n2)c1` here?
**A.** 2.12%

**Q.** `CCCCn1nnnc1NCc1cc(OC)c(OC)c(OC)c1` was tested. Which activation did it give?
**A.** -4.13%

**Q.** `CSc1ncc(C(=O)Nc2ccc(C)cc2C)c(C)n1` was tested. Which activation did it give?
**A.** -0.333%

**Q.** `CN1CCN(S(=O)(=O)c2ccc(Nc3ccc(F)cc3)nc2)CC1` was tested. Which activation did it give?
**A.** 7.91%

**Q.** `Cc1nc(N2CCOCC2)nc2c1CCCC2` was tested. Which activation did it give?
**A.** 0.237%

**Q.** Which activation does the source give for `CN1CCN(c2ncc3c(n2)CC(c2ccccc2F)CC3=O)CC1` (stereo not given) here?
**A.** -2.83%

**Q.** `CN(C)S(=O)(=O)c1ccc(N/C=C(\[N+](=O)[O-])S(=O)(=O)c2ccccc2)cc1` was tested. Which activation did it give?
**A.** -4.82%

**Q.** `COc1ccc(C(=O)ON=C2c3ccccc3-c3ccccc32)cc1OC` was tested. Which activation did it give?
**A.** -1.57%

**Q.** `COc1ccccc1N(CC(=O)NC1CCCC1)C(=O)C1(C)CC(=O)N=C2C=CC(C)=CN21` (stereo not given) was tested. Which activation did it give?
**A.** -0.286%

**Q.** With `O=C(CSc1nc(Nc2ccccc2)nc(N2CCOCC2)n1)Nc1cc(Cl)ccc1O` as the molecule, how does the activation read?
**A.** 40.8% (active)

**Q.** Which activation does the source give for `Cc1ccccc1/[N+]([O-])=C/c1ccncc1` here?
**A.** 1.01%

**Q.** `COc1ccc(S(=O)(=O)N(CC(=O)NCc2ccco2)c2ccc(F)cc2)cc1` was tested. Which activation did it give?
**A.** -0.367%

**Q.** `COc1ccc(S(=O)(=O)Nc2ccc(F)cc2)c(C)c1C` was tested. Which activation did it give?
**A.** -0.449%

**Q.** With `O=C(N/N=C/c1cccc(OCc2ccccc2)c1)c1ccc(Br)o1` as the molecule, how does the activation read?
**A.** 12%

**Q.** How did the activation turn out when `O=C(c1cnn2ccccc12)N1CCc2ccccc21` was run?
**A.** -0.0654%

**Q.** With `O=C(Nc1cccc([N+](=O)[O-])c1)N1CCc2ccccc2C1` as the molecule, how does the activation read?
**A.** -0.709%

**Q.** For `O=C(c1ccc(-c2ccccc2)cc1)C1CCCN(C(=O)c2cncs2)C1` (stereo not given), which activation is on record?
**A.** 1.31%

**Q.** `CCc1ccc(N2CC(C(=O)NC3=NCCS3)CC2=O)cc1` (stereo not given) was tested. Which activation did it give?
**A.** 10.1%

**Q.** `CN1CCC(=O)N([C@H](CO)Cc2ccccc2)CC1` was tested. Which activation did it give?
**A.** -1.16%

**Q.** For `CC(=O)N1CCCc2cc(S(=O)(=O)N3CCCC(C(=O)N4CCN(c5cccc(Cl)c5)CC4)C3)ccc21` (stereo not given), which activation is on record?
**A.** 19.6% (active)

**Q.** For `Cc1nn(C)cc1N1C(=O)c2cccc3c(N)ccc(c23)C1=O`, which activation is on record?
**A.** -0.917%

**Q.** `CC1(c2ccccc2)NC(=O)N(CC(=O)Nc2cc(Cl)ccc2N2CCOCC2)C1=O` (stereo not given) was tested. Which activation did it give?
**A.** -3.1%

**Q.** `Cc1c(CCC(=O)O)c(=O)oc2cc3occ(-c4ccccc4)c3cc12` was tested. Which activation did it give?
**A.** -2.13%

**Q.** Which activation does the source give for `CCOC(=O)C1C(c2ccc(OC)c(OC)c2)c2c([nH][nH]c2=O)CC1(C)O` (stereo not given) here?
**A.** 0.0386%

**Q.** How did the activation turn out when `CC1=C(C/C=C(\C)CCCC(C)CCCC(C)CCCC(C)C)C(=O)c2ccccc2C1=O` (stereo not given) was run?
**A.** 16.4%

**Q.** With `FC(F)(F)c1ccc(CN2C[C@@H]3C(c4ccccc4)C4(c5ccccc5)CC3(C4)[C@H]2c2ccccc2)cc1` (stereo not given in full) as the molecule, how does the activation read?
**A.** -0.566%

**Q.** With `O=C(O)C1CCCN1S(=O)(=O)c1ccc(Br)cc1` (stereo not given) as the molecule, how does the activation read?
**A.** -2.7%

**Q.** For `O=[N+]([O-])c1cc(Cl)cc(/C=N/NC(=S)Nc2cc(S(=O)(=O)N3CCOCC3)ccc2Cl)c1O`, which activation is on record?
**A.** -5.98%

**Q.** With `Cc1ccc2c(c1)NCC(C(=O)NC1CCC(C)CC1)O2` (stereo not given) as the molecule, how does the activation read?
**A.** -1.38%

**Q.** With `CC(C(=O)Nc1ccc(F)c(F)c1F)N1CCCCCC1` (stereo not given) as the molecule, how does the activation read?
**A.** -3.77%

**Q.** Which activation does the source give for `Cc1ccsc1C(=O)OCC(=O)Nc1cccc(F)c1` here?
**A.** -4.87%

**Q.** With `CC(=O)Nc1ccc(Sc2ccccc2C(=O)N2CCCC2)cn1` as the molecule, how does the activation read?
**A.** -0.519%

**Q.** Which activation does the source give for `O=Cc1c(NCCc2cccc(F)c2)c2ccccc2[nH]c1=O` here?
**A.** -3.46%

**Q.** `COc1ccc(C)cc1NC(=O)CSc1nnc2ccc(-c3ccccn3)nn12` was tested. Which activation did it give?
**A.** 1.64%

**Q.** Which activation does the source give for `Cc1ccc(C)c(NC(=O)NNC(=O)c2ccc3ccccc3c2O)c1` here?
**A.** 10%

**Q.** Which activation does the source give for `C=CCOc1ccccc1NC(=O)CN1C(=O)CNC1=O` here?
**A.** -2.49%

**Q.** Which activation does the source give for `CCc1ccc2c(c1)cc(CN(C(=S)Nc1ccccc1Cl)C1CC1)c1nnnn12` here?
**A.** 4.19%

**Q.** With `COc1ccc(N(CCC#N)S(=O)(=O)c2ccc(Cl)cc2)cc1` as the molecule, how does the activation read?
**A.** -5.53%

**Q.** With `O=C(OCC(=O)c1cccs1)c1ccc([N+](=O)[O-])o1` as the molecule, how does the activation read?
**A.** 3.99%

**Q.** How did the activation turn out when `N#Cc1cccc(NC(=O)COC(=O)c2ccccc2C(=O)c2ccc(Cl)c([N+](=O)[O-])c2)c1` was run?
**A.** -0.51%

**Q.** How did the activation turn out when `CCCCCCc1cc2cc(-c3nnc(-c4ccccc4)o3)c(=O)oc2cc1O` was run?
**A.** 30.8% (active)

**Q.** How did the activation turn out when `O=C(C1CC(=O)N(C2CCCC2)C1)N1CCN(c2cccc(C(F)(F)F)c2)CC1` (stereo not given) was run?
**A.** 5.77%

**Q.** How did the activation turn out when `Cc1noc(C)c1C(=O)NCC1COc2ccccc2O1` (stereo not given) was run?
**A.** -2.37%

**Q.** With `CCc1nn(-c2cc(Oc3cccc4ccccc34)nc(-c3ccccc3)n2)c(N)c1C#N` as the molecule, how does the activation read?
**A.** -3.92%

**Q.** With `Cc1nnc(SCC(=O)NC(=O)NC2CCCC2)n1N` as the molecule, how does the activation read?
**A.** -4.56%

**Q.** `c1ccc(C2CCC(N3CCC(N4CCCCC4)CC3)CC2)cc1` (stereo not given) was tested. Which activation did it give?
**A.** -3.04%

**Q.** How did the activation turn out when `CCOC(=O)CSc1nnc(NC(=O)C2CC(=O)N(c3ccc(F)cc3)C2)s1` (stereo not given) was run?
**A.** -4.52%

**Q.** How did the activation turn out when `Fc1ccc(CNCc2ccc(Br)cc2)cc1` was run?
**A.** -1.03%

**Q.** Which activation does the source give for `Nc1nc(-c2sc3nc4c(cc3c2N)CCCC4)nc(N2CCOCC2)n1` here?
**A.** 12.3% (active)

**Q.** For `Cc1nn(CC(=O)NC2CCCCC2)c(=O)c2cccn12`, which activation is on record?
**A.** -3.35%

**Q.** Which activation does the source give for `CCCCCCCCCCCCC(NC(C)=O)(C(=O)OCC)C(=O)OCC` here?
**A.** -3.1%

**Q.** How did the activation turn out when `COc1ccc(-n2c(=O)[nH]c3cc(C(=O)NCCc4ccc(OC)c(OC)c4)ccc3c2=O)c(OC)c1` was run?
**A.** -2.2%

**Q.** For `CC1CCN(C(=O)c2ccc(S(=O)(=O)Cc3cc(F)ccc3F)c([N+](=O)[O-])c2)CC1`, which activation is on record?
**A.** 1.51%

**Q.** With `CSCCC(C(=O)NC1=NCCS1)N1C(=O)c2ccccc2C1=O` (stereo not given) as the molecule, how does the activation read?
**A.** 0.0635%

**Q.** How did the activation turn out when `Cc1cc(C(=O)NCCc2ccc(Cl)cc2)c(C)o1` was run?
**A.** 7.66%

**Q.** Which activation does the source give for `Cc1ccc(C(=O)C(C)OC(=O)Cc2n[nH]c(=O)c3ccccc23)cc1C` (stereo not given) here?
**A.** 6.72%

**Q.** For `Brc1ccc(CN2CC[C@H]3C=CCc4cccc(c43)C2)cc1`, which activation is on record?
**A.** -1.27%

**Q.** How did the activation turn out when `Cc1cc(C)nc(SCc2nnc(SCC(=O)Nc3ncc(C)s3)n2Cc2ccco2)n1` was run?
**A.** -3.79%

**Q.** How did the activation turn out when `CC1CN(C(=O)CCC(=O)NCCCN2CCC(Cc3ccccc3)CC2)c2cc(Cl)ccc2O1` (stereo not given) was run?
**A.** -4.59%

**Q.** `Cc1ccc(NS(=O)(=O)c2ccc(-c3ccc(=O)[nH]n3)o2)c(C)c1` was tested. Which activation did it give?
**A.** 2.4%
